In ChEMBL document CHEMBL2021799, “Exploring the interplay of physicochemical properties, membrane permeability and giardicidal activity of some benzimidazole derivatives” (Eur J Med Chem, 2012):
Values after ≈ are worked out from the molar mass of the structure shown.

Key:
Caco-2 [1] = test: Influx ratio of permeability from basolateral to apical side over apical to basolateral side in human Caco2 cells at 100 uM up to 90 mins; details: caco-2, 1.5 h
Caco-2 [2] = test: Apparent permeability from basolateral to apical side of human Caco2 cells at 100 uM up to 90 mins; details: caco-2, 1.5 h
Caco-2 [3] = test: Efflux ratio of permeability from apical to basolateral side over basolateral to apical side in human Caco2 cells at 100 uM up to 90 mins; details: caco-2, 1.5 h
[4] = Lipophilicity, logkw of the compound by RP-HPLC analysis
[5] = Aqueous solubility of the compound
[6] = Distribution coefficient, log D of the compound; details: octanol/water
Giardia intestinalis [7] = test: Antiparasitic activity against Giardia duodenalis IMSS:0989 after 48 hrs; type: functional, organism-based; details: IMSS:0989, 48 h
Summary of the method: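 G. duodenalis trophozoites grown in modified TYI-S-33 with 10% calf serum and bovine bile. 5 × 10⁴ trophozoites incubated 48 h at 37 °C with increasing compound concentrations; DMSO-treated trophozoites as negative control. An aliquot was then subcultured 48 h in fresh drug-free medium, trophozoites counted, and IC50 obtained by Probit analysis.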

Caco-2 [8] = test: Apparent permeability from apical to basolateral side of human Caco2 cells at 100 uM up to 90 mins; details: caco-2, 1.5 h
Giardia intestinalis [9] = test: Ratio of metronidazole IC50 to compound IC50 for Giardia duodenalis IMSS:0989; type: functional
[10] = aqueous medium, not specified further

CC(C)NCC(O)COc1cccc2ccccc12 (centres undefined) [PROPRANOLOL]
Ratio (Caco-2 [1]): 1.27 | Papp (Caco-2 [2]): 37.9 ×10⁻⁶ cm/s | Ratio (Caco-2 [3]): 0.78

FC(F)(F)c1nc2cc(Cl)c(Cl)cc2[nH]1
logKw [4]: 2.78 | solubility [5, 10]: 0.0025 µg/mL (≈ 0.0098 µM) | log1/S ([5]; buffer): 8 | logD [6]: 4.49

O=C(O)c1ccc2nc(C(F)(F)F)[nH]c2c1
IC50 (Giardia intestinalis [7]): 172 nM | Papp (Caco-2 [8]): 0.57 ×10⁻⁶ cm/s | solubility [5, 10]: 0.189 µg/mL (≈ 0.819 µM) | Papp (Caco-2 [2]): 0.74 ×10⁻⁶ cm/s

CSc1nc2ccc(Cl)cc2n1C
IC50 (Giardia intestinalis [7]): 122 nM

CSc1nc2cc(Cl)ccc2n1C
Ratio (Caco-2 [1]): 0.53 | IC50 (Giardia intestinalis [7]): 28 nM | Papp (Caco-2 [8]): 7.59 ×10⁻⁶ cm/s | logKw [4]: 2.46 | solubility [5, 10]: 0.0172 µg/mL (≈ 0.0809 µM) | log1/S ([5]; buffer): 7.09 | logD [6]: 4.11 | Papp (Caco-2 [2]): 14.2 ×10⁻⁶ cm/s | Ratio (Caco-2 [3]): 1.87

COC(=O)Nc1nc2ccc(C(=O)c3ccccc3)cc2[nH]1 [MEBENDAZOLE]
IC50 (Giardia intestinalis [7]): 55 nM | Papp (Caco-2 [8]): 5.15 ×10⁻⁶ cm/s | logKw [4]: 1.68 | logD [6]: 3.73 | Papp (Caco-2 [2]): 4.34 ×10⁻⁶ cm/s

Cn1c(S)nc2cc(Cl)ccc21
Ratio (Caco-2 [1]): 0.72 | IC50 (Giardia intestinalis [7]): 45 nM | Papp (Caco-2 [8]): 6.92 ×10⁻⁶ cm/s | Ratio IC50 (Giardia intestinalis [9]): 61 | logKw [4]: 1.61 | solubility [5, 10]: 3.79 µg/mL (≈ 19.1 µM) | log1/S ([5]; buffer): 4.71 | logD [6]: 3.14 | Papp (Caco-2 [2]): 9.57 ×10⁻⁶ cm/s | Ratio (Caco-2 [3]): 1.38

Cn1c(C(F)(F)F)nc2cc(Cl)ccc21
logKw [4]: 2.33 | solubility [5, 10]: 0.0412 µg/mL (≈ 0.176 µM) | log1/S ([5]; buffer): 6.75 | logD [6]: 3.98

COC(=O)Nc1nc2ccc(Sc3ccccc3)cc2[nH]1 [FENBENDAZOLE]
IC50 (Giardia intestinalis [7]): 56 nM | logKw [4]: 2.44 | solubility [5, 10]: 0.025 µg/mL (≈ 0.0835 µM) | log1/S ([5]; buffer): 7.07 | logD [6]: 3.93

COC(=O)c1ccc2[nH]c(C(F)(F)F)nc2c1
Ratio (Caco-2 [1]): 1.42 | IC50 (Giardia intestinalis [7]): 1190 nM | Papp (Caco-2 [8]): 32.7 ×10⁻⁶ cm/s | logKw [4]: 1.94 | solubility [5, 10]: 0.555 µg/mL (≈ 2.27 µM) | log1/S ([5]; buffer): 5.64 | logD [6]: 3.52 | Papp (Caco-2 [2]): 23 ×10⁻⁶ cm/s | Ratio (Caco-2 [3]): 0.7

COC(=O)c1ccc2c(c1)nc(C(F)(F)F)n2C
Ratio (Caco-2 [1]): 1.11 | IC50 (Giardia intestinalis [7]): 2450 nM | Papp (Caco-2 [8]): 26.7 ×10⁻⁶ cm/s | logKw [4]: 2.05 | solubility [5, 10]: 0.281 µg/mL (≈ 1.09 µM) | log1/S ([5]; buffer): 5.96 | logD [6]: 3.65 | Papp (Caco-2 [2]): 23.9 ×10⁻⁶ cm/s | Ratio (Caco-2 [3]): 0.89

CNC(=O)c1ccc2nc(C(F)(F)F)n(C)c2c1
Ratio (Caco-2 [1]): 1.62 | IC50 (Giardia intestinalis [7]): 211 nM | Papp (Caco-2 [8]): 14.6 ×10⁻⁶ cm/s | logKw [4]: 1.33 | solubility [5, 10]: 29.6 µg/mL (≈ 115 µM) | log1/S ([5]; buffer): 3.93 | logD [6]: 3.92 | Papp (Caco-2 [2]): 8.98 ×10⁻⁶ cm/s | Ratio (Caco-2 [3]): 0.61

Cn1c(S)nc2ccc(Cl)cc21
Ratio (Caco-2 [1]): 0.51 | IC50 (Giardia intestinalis [7]): 20 nM | Papp (Caco-2 [8]): 14.1 ×10⁻⁶ cm/s | Ratio IC50 (Giardia intestinalis [9]): 27 | logKw [4]: 1.9 | solubility [5, 10]: 0.588 µg/mL (≈ 2.96 µM) | log1/S ([5]; buffer): 5.59 | logD [6]: 3.47 | Papp (Caco-2 [2]): 27.2 ×10⁻⁶ cm/s | Ratio (Caco-2 [3]): 1.93

COC(=O)Nc1nc2ccccc2[nH]1 [CARBENDAZIM]
logKw [4]: 0.9 | log1/S ([5]; buffer): 1.89 | solubility ([5]; buffer): 2441 µg/mL (≈ 12800 µM) | logD [6]: 1.49

Cc1nc2cc(Cl)c(Cl)cc2n1C
Ratio (Caco-2 [1]): 0.71 | IC50 (Giardia intestinalis [7]): 55 nM | Papp (Caco-2 [8]): 7.98 ×10⁻⁶ cm/s | logKw [4]: 2.24 | solubility [5, 10]: 0.0716 µg/mL (≈ 0.333 µM) | log1/S ([5]; buffer): 6.47 | logD [6]: 3.86 | Papp (Caco-2 [2]): 11.2 ×10⁻⁶ cm/s | Ratio (Caco-2 [3]): 1.4

CNC(=O)c1ccc2[nH]c(C(F)(F)F)nc2c1
IC50 (Giardia intestinalis [7]): 320 nM | logKw [4]: 1.21 | solubility [5, 10]: 87.8 µg/mL (≈ 361 µM) | log1/S ([5]; buffer): 3.6 | logD [6]: 2.68

Cn1c(C(F)(F)F)nc2cc(C(=O)O)ccc21
Ratio (Caco-2 [1]): 1.35 | IC50 (Giardia intestinalis [7]): 2770 nM | Papp (Caco-2 [8]): 9.83 ×10⁻⁶ cm/s | logKw [4]: 1.47 | solubility [5, 10]: 10.9 µg/mL (≈ 44.6 µM) | log1/S ([5]; buffer): 4.35 | logD [6]: 2.98 | Papp (Caco-2 [2]): 7.25 ×10⁻⁶ cm/s | Ratio (Caco-2 [3]): 0.74

FC(F)(F)c1nc2ccccc2[nH]1
logKw [4]: 1.8 | solubility [5, 10]: 0.992 µg/mL (≈ 5.33 µM) | log1/S ([5]; buffer): 5.27 | logD [6]: 3.36

COC(=O)c1ccc2nc(C(F)(F)F)n(C)c2c1
Ratio (Caco-2 [1]): 1.8 | IC50 (Giardia intestinalis [7]): 3820 nM | Papp (Caco-2 [8]): 39.2 ×10⁻⁶ cm/s | logKw [4]: 2.24 | solubility [5, 10]: 0.0859 µg/mL (≈ 0.333 µM) | log1/S ([5]; buffer): 6.47 | logD [6]: 3.86 | Papp (Caco-2 [2]): 21.8 ×10⁻⁶ cm/s | Ratio (Caco-2 [3]): 0.55

Cn1c(C(F)(F)F)nc2ccc(C(=O)O)cc21
Ratio (Caco-2 [1]): 1.09 | IC50 (Giardia intestinalis [7]): 330 nM | Papp (Caco-2 [8]): 5.09 ×10⁻⁶ cm/s | logKw [4]: 1.13 | solubility [5, 10]: 98.7 µg/mL (≈ 404 µM) | log1/S ([5]; buffer): 3.39 | logD [6]: 3.7 | Papp (Caco-2 [2]): 4.65 ×10⁻⁶ cm/s | Ratio (Caco-2 [3]): 0.91

CCN(CC)C(=O)COC(=O)c1ccc2nc(C(F)(F)F)n(C)c2c1
Ratio (Caco-2 [1]): 1.17 | IC50 (Giardia intestinalis [7]): 470 nM | Papp (Caco-2 [8]): 15.4 ×10⁻⁶ cm/s | logKw [4]: 2.29 | solubility [5, 10]: 0.0572 µg/mL (≈ 0.16 µM) | log1/S ([5]; buffer): 6.62 | logD [6]: 2.81 | Papp (Caco-2 [2]): 13 ×10⁻⁶ cm/s | Ratio (Caco-2 [3]): 0.84

Cc1nc2ccc(Cl)cc2n1C
IC50 (Giardia intestinalis [7]): 44 nM

Cn1c(S)nc2ccccc21
Ratio (Caco-2 [1]): 0.56 | IC50 (Giardia intestinalis [7]): 18 nM | Papp (Caco-2 [8]): 8.14 ×10⁻⁶ cm/s | Ratio IC50 (Giardia intestinalis [9]): 67 | logKw [4]: 1.23 | solubility [5, 10]: 36 µg/mL (≈ 219 µM) | log1/S ([5]; buffer): 3.65 | logD [6]: 2.7 | Papp (Caco-2 [2]): 14.5 ×10⁻⁶ cm/s | Ratio (Caco-2 [3]): 1.78

CSc1nc2ccccc2n1C
Ratio (Caco-2 [1]): 0.74 | IC50 (Giardia intestinalis [7]): 33 nM | Papp (Caco-2 [8]): 7.12 ×10⁻⁶ cm/s | logKw [4]: 1.78 | solubility [5, 10]: 1.14 µg/mL (≈ 6.39 µM) | log1/S ([5]; buffer): 5.19 | logD [6]: 3.33 | Papp (Caco-2 [2]): 9.57 ×10⁻⁶ cm/s | Ratio (Caco-2 [3]): 1.34

c1ccc2[nH]cnc2c1 [BENZIMIDAZOLE]
IC50 (Giardia intestinalis [7]): 137000 nM | logKw [4]: 0.27 | solubility [5, 10]: 7600 µg/mL (≈ 64400 µM) | log1/S ([5]; buffer): 1.45 | logD [6]: 1.37

CCN(CC)C(=O)COC(=O)c1ccc2c(c1)nc(C(F)(F)F)n2C
Ratio (Caco-2 [1]): 1.99 | IC50 (Giardia intestinalis [7]): 133 nM | Papp (Caco-2 [8]): 21.9 ×10⁻⁶ cm/s | logKw [4]: 2.4 | solubility [5, 10]: 0.0401 µg/mL (≈ 0.112 µM) | log1/S ([5]; buffer): 6.94 | logD [6]: 4.06 | Papp (Caco-2 [2]): 11 ×10⁻⁶ cm/s | Ratio (Caco-2 [3]): 0.5

Cn1c(N)nc2cc(Cl)ccc21
Ratio (Caco-2 [1]): 0.54 | IC50 (Giardia intestinalis [7]): 242 nM | Papp (Caco-2 [8]): 5.21 ×10⁻⁶ cm/s | logKw [4]: 3.19 | log1/S ([5]; buffer): 9.12 | solubility ([5]; buffer): 0.0001 µg/mL (≈ 0.000551 µM) | logD [6]: 4.95 | Papp (Caco-2 [2]): 9.57 ×10⁻⁶ cm/s | Ratio (Caco-2 [3]): 1.83

CCCSc1ccc2nc(NC(=O)OC)[nH]c2c1 [ALBENDAZOLE]
Ratio (Caco-2 [1]): 1.35 | Papp (Caco-2 [8]): 3.14 ×10⁻⁶ cm/s | logKw [4]: 1.95 | solubility [5, 10]: 0.75 µg/mL (≈ 2.83 µM) | log1/S ([5]; buffer): 5.55 | logD [6]: 3.83 | Papp (Caco-2 [2]): 1.99 ×10⁻⁶ cm/s | Ratio (Caco-2 [3]): 0.74

Cn1c(C(F)(F)F)nc2ccc(Cl)cc21
logKw [4]: 2.37 | solubility [5, 10]: 0.033 µg/mL (≈ 0.141 µM) | log1/S ([5]; buffer): 6.85 | logD [6]: 4.02

Cc1nc2ccccc2n1C
Ratio (Caco-2 [1]): 0.88 | IC50 (Giardia intestinalis [7]): 89 nM | Papp (Caco-2 [8]): 9.03 ×10⁻⁶ cm/s | logKw [4]: 0.42 | solubility [5, 10]: 5790 µg/mL (≈ 39600 µM) | log1/S ([5]; buffer): 1.4 | logD [6]: 1.77 | Papp (Caco-2 [2]): 10.2 ×10⁻⁶ cm/s | Ratio (Caco-2 [3]): 1.13
